Results: ChEMBL document CHEMBL5247578, “Effective synthesis of benzimidazoles-imidazo[1,2-a]pyrazine conjugates: A comparative study of mono-and bis-benzimidazoles for antitumor activity” (Eur J Med Chem, 2019)

Columns and labels:
Hs-578T [1] = experiment: Antiproliferative activity against human Hs-578T cells assessed as cell growth at 0.0001 M incubated for 48 hrs by SRB assay relative to control; type: functional; conditions: read-out: Activity
In short: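 NCI-60 five-dose mode, 10^-4 to 10^-8 M in 10-fold steps. RPMI 1640, 5% FBS, 2 mM L-glutamine; 24 h preincubation, then 48 h drug exposure at 37 °C. Stocks in DMSO at 400× the top concentration, diluted in medium with gentamicin. TCA fixation, SRB staining, absorbance at 515 nm. Percent growth from time-zero (Tz), control (C) and test (Ti) readings.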

HOP-92 [2] = experiment: Antiproliferative activity against human HOP-92 cells assessed as cell growth at 0.000001 M incubated for 48 hrs by SRB assay relative to control; type: functional; conditions: read-out: Activity
In short: (§1)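 NCI-60 five-dose screen (10^-4 to 10^-8 M). Cells grown in RPMI 1640 with 5% FBS and 2 mM L-glutamine, plated at 5,000-40,000 cells/well and preincubated 24 h. Drug given from DMSO stock, then 48 h at 37 °C, 5% CO2. For adherent lines, cells fixed with cold TCA, SRB-stained and read at 515 nm. Percent growth taken against time-zero and untreated control.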

EKVX = experiment: Growth inhibition against human EKVX cells incubated for 48 hrs by sulforhodamine B assay; type: functional
U-251 = experiment: Growth inhibition against human U-251 cells incubated for 48 hrs by sulforhodamine B assay; type: functional
786-0 = experiment: Antiproliferative activity against human 786-0 cells assessed as cell growth at 0.0000001 M incubated for 48 hrs by SRB assay relative to control; type: functional; conditions: dose 100 nM, read-out: Activity
In short: (§2)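 NCI-60 five-dose screen over 10^-4–10^-8 M (10-fold dilutions). Cells grown in RPMI 1640 with 5% FBS and 2 mM L-glutamine, seeded at 5,000–40,000 cells/well and preincubated 24 h. Drug from DMSO stock, 48 h at 37 °C, 5% CO2. Adherent cells TCA-fixed and stained with 0.4% SRB; A515 read. Percent growth = (Ti−Tz)/(C−Tz)×100, or (Ti−Tz)/Tz×100 when Ti<Tz.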

A498 = experiment: Antiproliferative activity against human A498 cells assessed as cell growth at 0.0001 M incubated for 48 hrs by SRB assay relative to control; type: functional; conditions: read-out: Activity; in short: as §2
HT-29 [3] = experiment: Growth inhibition against human HT-29 cells incubated for 48 hrs by sulforhodamine B assay; type: functional
Hs-578T [4] = experiment: Growth inhibition against human Hs-578T cells assessed as total growth inhibitory concentration incubated for 48 hrs by sulforhodamine B assay; type: functional
SK-OV-3 = experiment: Antiproliferative activity against human SK-OV-3 cells assessed as cell growth at 0.00001 M incubated for 48 hrs by SRB assay relative to control; type: functional; conditions: read-out: Activity
A549 [5] = experiment: Antiproliferative activity against human A549 cells assessed as cell growth at 0.00001 M incubated for 48 hrs by SRB assay relative to control; type: functional; conditions: read-out: Activity; in short: as §2
NCI-H226 [6] = experiment: Antiproliferative activity against human NCI-H226 cells assessed as cell growth at 0.000001 M incubated for 48 hrs by SRB assay relative to control; type: functional; conditions: read-out: Activity
SF-268 = experiment: Antiproliferative activity against human SF-268 cells assessed as cell growth at 0.00000001 M incubated for 48 hrs by SRB assay relative to control; type: functional; conditions: dose 10 nM, read-out: Activity
NCI-H226 [7] = experiment: Antiproliferative activity against human NCI-H226 cells assessed as cell growth at 0.00000001 M incubated for 48 hrs by SRB assay relative to control; type: functional; conditions: dose 10 nM, read-out: Activity
COLO 205 = experiment: Antiproliferative activity against human COLO 205 cells assessed as cell growth at 0.00001 M incubated for 48 hrs by SRB assay relative to control; type: functional; conditions: read-out: Activity; in short: as §2
HOP-92 [8] = experiment: Growth inhibition against human HOP-92 cells incubated for 48 hrs by sulforhodamine B assay; type: functional
Malme-3M [9] = experiment: Growth inhibition against human Malme-3M cells incubated for 48 hrs by sulforhodamine B assay; type: functional
MDA-MB-231 = experiment: Antiproliferative activity against human MDA-MB-231 cells assessed as cell growth at 0.0001 M incubated for 48 hrs by SRB assay relative to control; type: functional; conditions: read-out: Activity
SF-539 = experiment: Growth inhibition against human SF-539 cells assessed as total growth inhibitory concentration incubated for 48 hrs by sulforhodamine B assay; type: functional
OVCAR-8 [10] = experiment: Growth inhibition against human OVCAR-8 cells incubated for 48 hrs by sulforhodamine B assay; type: functional
HL-60 = experiment: Antiproliferative activity against human HL-60 cells assessed as cell growth at 0.00001 M incubated for 48 hrs by SRB assay relative to control; type: functional; conditions: read-out: Activity; in short: as §1
OVCAR-8 [11] = experiment: Antiproliferative activity against human OVCAR-8 cells assessed as cell growth at 0.0000001 M incubated for 48 hrs by SRB assay relative to control; type: functional; conditions: dose 100 nM, read-out: Activity
Malme-3M [12] = experiment: Antiproliferative activity against human Malme-3M cells assessed as cell growth at 0.00001 M incubated for 48 hrs by SRB assay relative to control; type: functional; conditions: read-out: Activity
IGROV-1 [13] = experiment: Antiproliferative activity against human IGROV-1 cells assessed as cell growth at 0.00001 M incubated for 48 hrs by SRB assay relative to control; type: functional; conditions: read-out: Activity
IGROV-1 [14] = experiment: Antiproliferative activity against human IGROV-1 cells assessed as cell growth at 0.0000001 M incubated for 48 hrs by SRB assay relative to control; type: functional; conditions: dose 100 nM, read-out: Activity
HT-29 [15] = experiment: Antiproliferative activity against human HT-29 cells assessed as cell growth at 0.0000001 M incubated for 48 hrs by SRB assay relative to control; type: functional; conditions: dose 100 nM, read-out: Activity; in short: as §1
RPMI-8226 = experiment: Antiproliferative activity against human RPMI-8226 cells assessed as cell growth at 0.0000001 M incubated for 48 hrs by SRB assay relative to control; type: functional; conditions: dose 100 nM, read-out: Activity
SK-MEL-28 = experiment: Antiproliferative activity against human SK-MEL-28 cells assessed as cell growth inhibition by measuring lethal concentration incubated for 48 hrs by sulforhodamine B assay; type: functional; conditions: read-out: LC50 (the source's name)
PC-3 = experiment: Growth inhibition against human PC-3 cells assessed as total growth inhibitory concentration incubated for 48 hrs by sulforhodamine B assay; type: functional
SK-MEL-2 = experiment: Antiproliferative activity against human SK-MEL-2 cells assessed as cell growth at 0.000001 M incubated for 48 hrs by SRB assay relative to control; type: functional; conditions: read-out: Activity
Calf thymus DNA = experiment: Binding affinity to calf thymus DNA assessed as intercalation by measuring hypochromic shift at 20 uM by UV-vis spectrophotometric method relative to control; type: nucleic-acid assay; conditions: Bos taurus
SR = experiment: Antiproliferative activity against human SR cells assessed as cell growth at 0.00000001 M incubated for 48 hrs by SRB assay relative to control; type: functional; conditions: dose 10 nM, read-out: Activity
OVCAR-5 = experiment: Antiproliferative activity against human OVCAR-5 cells assessed as cell growth at 0.00001 M incubated for 48 hrs by SRB assay relative to control; type: functional; conditions: read-out: Activity
A549 [16] = experiment: Antiproliferative activity against human A549 cells assessed as cell growth at 0.0000001 M incubated for 48 hrs by SRB assay relative to control; type: functional; conditions: dose 100 nM, read-out: Activity; in short: as §2
HCT-116 = experiment: Growth inhibition against human HCT-116 cells assessed as total growth inhibitory concentration incubated for 48 hrs by sulforhodamine B assay; type: functional

Compound	growth at 100 µM (Hs-578T [1])	growth at 1 µM (HOP-92 [2])	GI50 (EKVX)	GI50 (U-251)	growth at 0.1 µM (786-0)	growth at 100 µM (A498)	GI50 (HT-29 [3])	TGI (Hs-578T [4])	growth at 10 µM (SK-OV-3)	growth at 10 µM (A549 [5])	growth at 1 µM (NCI-H226 [6])	growth at 0.01 µM (SF-268)	growth at 0.01 µM (NCI-H226 [7])	growth at 10 µM (COLO 205)	GI50 (HOP-92 [8])	GI50 (Malme-3M [9])	growth at 100 µM (MDA-MB-231)	TGI (SF-539)	GI50 (OVCAR-8 [10])	growth at 10 µM (HL-60)	other results
COc1ccc(-c2cn3ccnc3c(-c3ccc4ncn(C5CCCCC5)c4c3)n2)cc1	-3%	54%	3040 nM	2220 nM	93%	24%	383 nM	49300 nM	-5%	14%	73%	96%	101%	1%	1180 nM	43100 nM	19%	2490 nM	3160 nM	-22%	growth at 0.1 µM (OVCAR-8 [11]): 106%; growth at 10 µM (Malme-3M [12]): 51%; growth at 10 µM (IGROV-1 [13]): 19%; growth at 0.1 µM (IGROV-1 [14]): 90%; growth at 0.1 µM (HT-29 [15]): 92%; growth at 0.1 µM (RPMI-8226): 108%; CC50 (SK-MEL-28): > 100000 nM; TGI (PC-3): > 100000 nM; growth at 1 µM (SK-MEL-2): 49%; Activity (Calf thymus DNA): 20.8%; growth at 0.01 µM (SR): 102%; growth at 10 µM (OVCAR-5): 31%; growth at 0.1 µM (A549 [16]): 103%; TGI (HCT-116): 4060 nM
c1ccc(Cn2cnc3ccc(-c4nc(-c5ccc6c(c5)ncn6C5CCCCC5)cn5ccnc45)cc32)cc1	12%	65%	1750 nM	1990 nM	86%	-83%	1890 nM	> 100000 nM	-24%	-46%	95%	96%	103%	-61%	1250 nM	2540 nM	-31%	2600 nM	2600 nM	-24%	growth at 0.1 µM (OVCAR-8 [11]): 114%; growth at 10 µM (Malme-3M [12]): -10%; growth at 10 µM (IGROV-1 [13]): 3%; growth at 0.1 µM (IGROV-1 [14]): 93%; growth at 0.1 µM (HT-29 [15]): 97%; growth at 0.1 µM (RPMI-8226): 113%; CC50 (SK-MEL-28): > 100000 nM; TGI (PC-3): 7550 nM; growth at 1 µM (SK-MEL-2): 90%; Activity (Calf thymus DNA): 15.3%; growth at 0.01 µM (SR): 98%; growth at 10 µM (OVCAR-5): -3%; growth at 0.1 µM (A549 [16]): 109%; TGI (HCT-116): 2630 nM
